From ChEMBL document CHEMBL4477235, “Evolution of a Novel, Orally Bioavailable Series of PI3Kδ Inhibitors from an Inhaled Lead for the Treatment of Respiratory Disease” (J Med Chem, 2016)
Several values for one entry are separate records, joined by “and”; a condition that tells them apart may be missing. Equal values may be shown once. Activity calls are given as the source filed them. No cut-off for these calls is given here.

Experiments:
[1] = Clearance in mouse liver microsomes at 0.5 uM measured up to 30 mins by LC-MS/MS analysis; assay type: ADME, Microsome; conditions: 0.5 h
[2] = Oral bioavailability in Sprague-Dawley rat at 3 mg/kg measured up to 7 hrs by LC-MS/MS analysis; assay type: ADME, organism-based; conditions: in vivo, 7 h
Method in brief: (§1)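 Male Sprague Dawley rats, n = 2 per route, were dosed discretely at 3 mg/kg orally or 1 mg/kg intravenously. The dosing solution was DMSO/PEG200/water (5:45:50 v/v/v). Serial tail-vein blood samples were taken over 0–7 h, and parent compound was quantified by LC–MS/MS. Parameters were estimated by noncompartmental analysis.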

[3] = Volume of distribution at steady state in Sprague-Dawley rat at 3 mg/kg, po or 1 mg/kg, iv measured up to 7 hrs by LC-MS/MS analysis; assay type: ADME, organism-based; conditions: in vivo, read-out: Vdss; method in brief: as §1
Albumin = Albumin (Homo sapiens, UniProt P02768); experiment: Binding affinity to human serum albumin by HPLC analysis; assay type: ADME; conditions: read-out: PB (converted)
[4] = Clearance in Sprague-Dawley rat at 1 mg/kg, iv measured up to 7 hrs by LC-MS/MS analysis relative to liver blood flow; assay type: ADME, organism-based; conditions: in vivo
Method in brief: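 Male Sprague Dawley rats (n = 2/route), intravenous dose as a solution in DMSO/PEG200/water (5:45:50 v/v/v) at 2 mL/kg. Serial tail-vein blood sampling over 0–7 h. LC–MS/MS quantification of parent. Noncompartmental analysis.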

Rattus norvegicus = experiment: Anti-inflammatory activity in Brown Norway rat acute OVA model of TH2-driven lung inflammation assessed as protection against eosinophil recruitment in bronchoalveolar lavage fluid at 9 mg/kg, po pretreated for 30 mins followed by OVA challenge by DAPI staining based flow cytometry; assay type: functional, organism-based
Method in brief: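 Male Brown Norway rats (250–300 g) sensitized i.p. with 10 μg OVA plus 20 mg Al(OH)₃ on days 1 and 7. Oral compound given 30 min before intratracheal OVA challenge on day 21 or 28, under isoflurane. BAL taken 48 h post-challenge. Leucocytes counted by flow cytometry, gated on FSC/SSC, with DAPI+ dead cells excluded.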

[5] = Half life in Brown Norway rat acute OVA model of TH2-driven lung inflammation at 3 mg/kg, po pretreated for 30 mins followed by OVA challenge; assay type: ADME, organism-based; conditions: in vivo
[6] = Drug uptake in blood of Brown Norway rat acute OVA model of TH2-driven lung inflammation at 3 mg/kg, po pretreated for 30 mins followed by OVA challenge measured 1 hr post dose; assay type: ADME, organism-based; conditions: read-out: Drug uptake
Method in brief: (§2)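 Sensitized Brown Norway rats given oral compound 30 min before intratracheal OVA challenge. Blood concentration taken 1 h after dosing, i.e. 30 min after challenge.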

[7] = Drug uptake in blood of Brown Norway rat acute OVA model of TH2-driven lung inflammation at 9 mg/kg, po pretreated for 30 mins followed by OVA challenge measured 1 hr post dose; assay type: ADME, organism-based; conditions: read-out: Drug uptake; method in brief: as §2
[8] = target: Glycogen synthase kinase-3 beta (Homo sapiens, UniProt P49841); experiment: Inhibition of GSK3beta (unknown origin)
[9] = target: Tyrosine-protein kinase ITK/TSK (Homo sapiens, UniProt Q08881); experiment: Inhibition of ITK (unknown origin)
[10] = target: Tyrosine-protein kinase Lck (Homo sapiens, UniProt P06239); experiment: Inhibition of LCK (unknown origin)
[11] = target: Serine/threonine-protein kinase mTOR (Homo sapiens, UniProt P42345); experiment: Inhibition of FRAP1 (unknown origin)
[12] = target: Inhibitor of nuclear factor kappa-B kinase subunit beta (Homo sapiens, UniProt O14920); experiment: Inhibition of IKK2 (unknown origin)
[13] = target: Phosphatidylinositol 4-kinase type 2-alpha (Homo sapiens, UniProt Q9BTU6); experiment: Inhibition of PI4K2A (unknown origin)
[14] = target: Phosphatidylinositol 5-phosphate 4-kinase type-2 alpha (Homo sapiens, UniProt P48426); experiment: Inhibition of PIP4K2A (unknown origin)
[15] = target: Mitogen-activated protein kinase 14 (Homo sapiens, UniProt Q16539); experiment: Inhibition of P38alpha (unknown origin)
[16] = target: 3',5'-cyclic-AMP phosphodiesterase 4B (Homo sapiens, UniProt Q07343); experiment: Inhibition of PDE4B (unknown origin)
[17] = Fraction unbound in Wistar Han rat at 1 mg/kg after 1 hr by HPLC analysis; assay type: ADME, organism-based; conditions: in vivo
Method in brief: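 Unbound concentration at 1 h post-dose estimated by an internal algorithm from binding to HPLC columns coated with HSA and α-glycoprotein.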

[18] = target: T1, Phosphatidylinositol 4,5-bisphosphate 3-kinase catalytic subunit delta isoform (Homo sapiens, UniProt O00329)
T1 sequence (O00329 whole entry): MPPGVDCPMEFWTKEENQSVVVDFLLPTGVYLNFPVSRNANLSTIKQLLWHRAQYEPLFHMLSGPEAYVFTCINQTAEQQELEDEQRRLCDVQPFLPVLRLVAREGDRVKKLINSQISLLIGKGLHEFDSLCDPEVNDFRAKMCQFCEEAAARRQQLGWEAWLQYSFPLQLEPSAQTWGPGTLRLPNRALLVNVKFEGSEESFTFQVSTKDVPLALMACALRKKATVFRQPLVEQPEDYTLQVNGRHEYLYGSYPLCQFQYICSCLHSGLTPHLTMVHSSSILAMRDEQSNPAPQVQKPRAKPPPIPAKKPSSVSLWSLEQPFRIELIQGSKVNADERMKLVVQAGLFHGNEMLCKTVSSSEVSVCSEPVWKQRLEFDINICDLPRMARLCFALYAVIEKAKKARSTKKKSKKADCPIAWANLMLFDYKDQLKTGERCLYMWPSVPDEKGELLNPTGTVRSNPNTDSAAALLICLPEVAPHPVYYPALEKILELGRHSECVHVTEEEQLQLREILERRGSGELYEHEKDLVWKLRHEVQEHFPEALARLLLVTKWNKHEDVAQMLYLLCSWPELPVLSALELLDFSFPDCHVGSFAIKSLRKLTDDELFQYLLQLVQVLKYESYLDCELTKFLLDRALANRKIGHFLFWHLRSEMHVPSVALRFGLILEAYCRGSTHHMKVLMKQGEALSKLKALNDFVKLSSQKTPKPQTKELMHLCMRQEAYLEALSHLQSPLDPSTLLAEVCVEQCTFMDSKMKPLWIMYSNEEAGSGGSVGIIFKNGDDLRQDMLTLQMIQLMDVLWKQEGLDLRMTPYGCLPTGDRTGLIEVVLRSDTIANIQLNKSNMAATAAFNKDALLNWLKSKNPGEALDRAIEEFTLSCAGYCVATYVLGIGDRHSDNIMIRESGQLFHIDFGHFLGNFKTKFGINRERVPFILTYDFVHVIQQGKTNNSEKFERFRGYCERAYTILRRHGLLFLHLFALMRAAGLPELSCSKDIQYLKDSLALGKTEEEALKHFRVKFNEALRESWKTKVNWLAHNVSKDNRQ

Phosphatidylinositol 5-phosphate 4-kinase type-2 alpha, sequence (P48426 whole entry): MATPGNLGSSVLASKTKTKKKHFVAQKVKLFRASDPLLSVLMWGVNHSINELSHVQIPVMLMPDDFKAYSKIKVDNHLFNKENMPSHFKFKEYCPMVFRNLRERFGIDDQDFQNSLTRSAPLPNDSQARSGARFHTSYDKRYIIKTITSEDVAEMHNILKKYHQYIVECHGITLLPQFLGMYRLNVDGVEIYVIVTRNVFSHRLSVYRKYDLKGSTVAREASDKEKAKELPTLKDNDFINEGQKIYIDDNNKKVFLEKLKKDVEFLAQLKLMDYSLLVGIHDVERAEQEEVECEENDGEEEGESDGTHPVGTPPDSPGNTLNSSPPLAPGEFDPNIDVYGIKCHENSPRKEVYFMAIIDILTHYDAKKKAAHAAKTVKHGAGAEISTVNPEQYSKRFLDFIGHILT
3',5'-cyclic-AMP phosphodiesterase 4B, sequence (Q07343 whole entry): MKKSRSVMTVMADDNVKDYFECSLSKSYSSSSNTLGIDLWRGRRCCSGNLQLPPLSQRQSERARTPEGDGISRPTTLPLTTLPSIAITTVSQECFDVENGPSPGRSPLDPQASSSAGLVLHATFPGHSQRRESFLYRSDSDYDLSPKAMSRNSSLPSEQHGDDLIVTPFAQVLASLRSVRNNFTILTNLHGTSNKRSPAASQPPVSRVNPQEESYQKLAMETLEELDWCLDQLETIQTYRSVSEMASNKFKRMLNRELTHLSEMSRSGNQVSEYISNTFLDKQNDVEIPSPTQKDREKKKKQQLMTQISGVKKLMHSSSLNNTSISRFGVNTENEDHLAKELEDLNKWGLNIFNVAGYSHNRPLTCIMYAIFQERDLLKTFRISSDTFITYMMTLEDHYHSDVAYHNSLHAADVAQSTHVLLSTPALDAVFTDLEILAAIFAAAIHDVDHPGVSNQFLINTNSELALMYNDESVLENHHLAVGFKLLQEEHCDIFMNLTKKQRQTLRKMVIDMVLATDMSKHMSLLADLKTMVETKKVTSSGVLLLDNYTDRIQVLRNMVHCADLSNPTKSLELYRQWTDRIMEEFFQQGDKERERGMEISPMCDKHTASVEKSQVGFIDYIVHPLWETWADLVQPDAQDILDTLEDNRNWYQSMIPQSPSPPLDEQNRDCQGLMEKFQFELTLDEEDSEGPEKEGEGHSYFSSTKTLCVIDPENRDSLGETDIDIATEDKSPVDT
Inhibitor of nuclear factor kappa-B kinase subunit beta, sequence (O14920 whole entry): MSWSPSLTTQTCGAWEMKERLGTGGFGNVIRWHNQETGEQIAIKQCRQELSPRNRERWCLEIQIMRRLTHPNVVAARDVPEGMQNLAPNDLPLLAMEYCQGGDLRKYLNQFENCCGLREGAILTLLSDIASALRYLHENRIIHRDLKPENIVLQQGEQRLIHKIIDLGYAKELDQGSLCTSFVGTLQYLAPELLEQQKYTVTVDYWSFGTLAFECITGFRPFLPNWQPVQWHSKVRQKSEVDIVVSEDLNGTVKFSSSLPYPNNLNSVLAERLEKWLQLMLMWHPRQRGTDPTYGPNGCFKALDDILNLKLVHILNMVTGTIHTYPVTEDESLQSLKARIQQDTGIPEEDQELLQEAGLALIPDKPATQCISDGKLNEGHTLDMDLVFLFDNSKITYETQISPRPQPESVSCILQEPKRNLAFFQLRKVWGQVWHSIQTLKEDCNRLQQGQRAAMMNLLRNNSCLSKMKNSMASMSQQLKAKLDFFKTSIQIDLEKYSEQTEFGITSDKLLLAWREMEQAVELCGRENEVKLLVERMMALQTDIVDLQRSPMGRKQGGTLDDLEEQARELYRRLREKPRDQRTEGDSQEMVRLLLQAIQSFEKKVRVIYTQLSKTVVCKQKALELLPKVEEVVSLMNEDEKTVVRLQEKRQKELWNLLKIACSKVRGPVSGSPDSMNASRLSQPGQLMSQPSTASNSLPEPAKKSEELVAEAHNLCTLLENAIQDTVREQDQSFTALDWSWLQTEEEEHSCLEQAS
Glycogen synthase kinase-3 beta, sequence (P49841 whole entry): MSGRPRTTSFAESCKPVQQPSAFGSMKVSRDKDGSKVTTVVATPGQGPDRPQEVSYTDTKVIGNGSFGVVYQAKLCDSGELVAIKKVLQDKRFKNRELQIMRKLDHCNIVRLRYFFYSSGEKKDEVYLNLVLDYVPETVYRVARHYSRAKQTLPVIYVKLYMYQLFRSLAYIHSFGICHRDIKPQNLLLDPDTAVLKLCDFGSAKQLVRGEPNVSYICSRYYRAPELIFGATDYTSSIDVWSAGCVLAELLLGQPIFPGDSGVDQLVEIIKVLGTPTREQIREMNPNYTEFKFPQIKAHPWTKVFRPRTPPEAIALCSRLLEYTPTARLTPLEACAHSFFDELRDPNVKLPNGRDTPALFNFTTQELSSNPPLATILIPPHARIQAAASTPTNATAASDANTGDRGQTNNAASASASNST
Tyrosine-protein kinase Lck, sequence (P06239 whole entry): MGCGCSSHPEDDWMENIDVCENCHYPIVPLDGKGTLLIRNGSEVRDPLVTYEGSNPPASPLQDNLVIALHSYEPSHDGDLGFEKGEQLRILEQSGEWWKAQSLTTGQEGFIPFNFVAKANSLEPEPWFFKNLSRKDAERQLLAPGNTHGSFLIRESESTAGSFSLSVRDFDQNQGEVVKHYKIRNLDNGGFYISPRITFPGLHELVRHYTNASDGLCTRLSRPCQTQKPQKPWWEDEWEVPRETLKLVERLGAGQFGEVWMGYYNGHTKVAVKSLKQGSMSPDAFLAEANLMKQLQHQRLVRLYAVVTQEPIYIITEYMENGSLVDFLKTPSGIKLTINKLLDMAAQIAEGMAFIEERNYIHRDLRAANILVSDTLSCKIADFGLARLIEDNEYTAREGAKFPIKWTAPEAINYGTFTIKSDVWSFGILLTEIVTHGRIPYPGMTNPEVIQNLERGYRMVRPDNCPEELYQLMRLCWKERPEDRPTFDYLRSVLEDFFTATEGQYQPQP
Albumin, sequence (P02768 whole entry): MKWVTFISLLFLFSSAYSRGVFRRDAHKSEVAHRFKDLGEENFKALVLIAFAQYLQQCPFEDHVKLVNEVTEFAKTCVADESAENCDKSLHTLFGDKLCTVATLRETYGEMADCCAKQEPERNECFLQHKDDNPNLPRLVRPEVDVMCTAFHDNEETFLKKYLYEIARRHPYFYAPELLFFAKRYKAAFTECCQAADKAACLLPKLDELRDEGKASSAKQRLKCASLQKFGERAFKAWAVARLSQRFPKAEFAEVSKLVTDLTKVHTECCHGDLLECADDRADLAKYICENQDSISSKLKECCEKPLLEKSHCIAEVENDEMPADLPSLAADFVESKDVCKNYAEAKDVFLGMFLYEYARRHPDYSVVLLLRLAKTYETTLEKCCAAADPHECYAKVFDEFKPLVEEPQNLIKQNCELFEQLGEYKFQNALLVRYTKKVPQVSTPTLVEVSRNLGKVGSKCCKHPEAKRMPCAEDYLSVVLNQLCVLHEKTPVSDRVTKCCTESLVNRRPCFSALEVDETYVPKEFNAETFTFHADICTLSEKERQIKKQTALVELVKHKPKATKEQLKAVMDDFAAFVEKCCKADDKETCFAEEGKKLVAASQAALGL
Mitogen-activated protein kinase 14, sequence (Q16539 whole entry): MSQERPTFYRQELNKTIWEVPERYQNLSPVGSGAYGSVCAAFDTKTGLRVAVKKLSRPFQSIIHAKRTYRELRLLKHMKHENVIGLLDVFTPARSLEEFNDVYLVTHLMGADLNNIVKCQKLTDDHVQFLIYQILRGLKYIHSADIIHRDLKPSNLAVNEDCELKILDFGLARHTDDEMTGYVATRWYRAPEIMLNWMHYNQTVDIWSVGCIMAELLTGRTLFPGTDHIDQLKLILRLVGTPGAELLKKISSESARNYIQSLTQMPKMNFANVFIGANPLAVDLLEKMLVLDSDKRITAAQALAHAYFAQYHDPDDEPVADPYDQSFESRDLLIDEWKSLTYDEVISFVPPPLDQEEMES
Tyrosine-protein kinase ITK/TSK, sequence (Q08881 whole entry): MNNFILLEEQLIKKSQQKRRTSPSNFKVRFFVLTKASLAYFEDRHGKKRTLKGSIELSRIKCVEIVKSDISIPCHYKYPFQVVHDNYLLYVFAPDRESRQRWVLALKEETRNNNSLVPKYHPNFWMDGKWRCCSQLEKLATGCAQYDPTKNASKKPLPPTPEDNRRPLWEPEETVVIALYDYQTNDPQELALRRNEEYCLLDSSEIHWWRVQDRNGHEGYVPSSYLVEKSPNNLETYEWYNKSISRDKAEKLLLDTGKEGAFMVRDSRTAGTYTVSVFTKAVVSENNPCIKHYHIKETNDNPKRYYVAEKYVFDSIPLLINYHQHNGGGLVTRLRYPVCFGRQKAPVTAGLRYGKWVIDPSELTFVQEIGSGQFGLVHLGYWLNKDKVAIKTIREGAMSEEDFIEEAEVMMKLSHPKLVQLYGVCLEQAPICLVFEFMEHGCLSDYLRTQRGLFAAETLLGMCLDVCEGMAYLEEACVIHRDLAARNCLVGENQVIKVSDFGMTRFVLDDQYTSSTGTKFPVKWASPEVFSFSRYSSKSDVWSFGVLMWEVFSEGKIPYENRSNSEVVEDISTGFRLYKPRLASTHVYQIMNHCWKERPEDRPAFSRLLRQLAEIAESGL
Phosphatidylinositol 4-kinase type 2-alpha, sequence (Q9BTU6 whole entry): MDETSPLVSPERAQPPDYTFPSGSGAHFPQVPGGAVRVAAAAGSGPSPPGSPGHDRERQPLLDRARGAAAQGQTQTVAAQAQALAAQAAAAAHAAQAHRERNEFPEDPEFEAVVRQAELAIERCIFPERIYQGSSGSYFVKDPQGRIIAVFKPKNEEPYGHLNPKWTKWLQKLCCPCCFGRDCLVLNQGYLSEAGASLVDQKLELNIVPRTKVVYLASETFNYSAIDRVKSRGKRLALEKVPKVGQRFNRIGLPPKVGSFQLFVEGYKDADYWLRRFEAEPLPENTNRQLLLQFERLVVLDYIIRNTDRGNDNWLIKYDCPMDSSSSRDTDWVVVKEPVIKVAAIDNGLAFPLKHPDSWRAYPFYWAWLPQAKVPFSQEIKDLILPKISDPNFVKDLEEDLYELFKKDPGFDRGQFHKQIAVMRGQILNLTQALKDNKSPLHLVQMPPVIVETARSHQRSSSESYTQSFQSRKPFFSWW

COc1ncc(-c2cc3c(c(NC(=O)CN4CCOCC4)c2)COC3)cc1NS(C)(=O)=O
CLH [1]: < 0.5 mL/min/g | F [2]: 54% | Vd [3]: 1.1 L/kg | fraction unbound (Albumin): 0.36 | CL [4]: < 20% | Activity (Rattus norvegicus): inactive | half-life [5]: 10.6 h | concentration at 1 h [6]: 0.19 µM | concentration at 1 h [7]: 1.27 µM | IC50 [8]: > 10 µM | IC50 [9]: > 10 µM | IC50 [10]: > 10 µM | IC50 [11]: > 10 µM | IC50 [12]: > 10 µM | IC50 [13]: > 10 µM | IC50 [14]: > 10 µM | IC50 [15]: > 10 µM | IC50 [16]: > 10 µM | Drug uptake(free) [17]: 0.089 µM | IC50 [18]: 0.158 to 0.251 µM and 0.25 µM
